# How the values were obtained:
# Staphylococcus aureus [1] = assay: Antibacterial activity against Staphylococcus aureus ATCC 29213 after 24 hrs by broth microdilution method; format: functional; conditions: ATCC 29213, 24 h
# [2] = system: Staphylococcus epidermidis; assay: Antibacterial activity against Staphylococcus epidermidis ATCC 35984 after 24 hrs by broth microdilution method; format: functional; conditions: RP62A
# [3] = Selectivity ratio of IC50 for human HT-29 cells to MIC for Staphylococcus aureus ATCC 29213; format: functional
# Outline: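 Ratio of HT-29 IC50 (MTT assay, 24 h exposure) to MIC against S. aureus ATCC 29213 (CLSI broth microdilution, 24 h, 37 °C).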
# HT-29 = assay: Antiproliferative activity against human HT-29 cells after 24 hrs by MTT assay; format: cell-based; conditions: HT-29, 24 h
# Outline: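 HT-29 human colon adenocarcinoma cells seeded at 1 × 10⁴ cells/well in RPMI 1640 with 10% FBS and 10 µg/mL gentamicin, left overnight at 37 °C, 5% CO₂. Medium then replaced with medium holding test agents (final DMSO 0.1%; DMSO-only controls), at least 6 wells per condition, for 24 h. Viability read by MTT (0.5 mg/mL, 2 h, 37 °C), DMSO solubilization, absorbance 570 nm.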
# Staphylococcus aureus [4] = assay: Antibacterial activity against methicillin-resistant Staphylococcus aureus ATCC 33592 after 24 hrs by broth microdilution method; format: functional; conditions: ATCC 33592, 24 h
# Outline: (§1)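 CLSI broth microdilution. Bacteria grown overnight on LB agar, suspended in PBS, then exposed to test agents at 0.25 to 64 µg/mL in triplicate. Incubation 37 °C for 24 h. MIC is the lowest concentration with no visible bacterial growth. DMSO stocks diluted in culture medium to a final DMSO of 0.1%.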
# Staphylococcus aureus [5] = assay: Antibacterial activity against methicillin-resistant Staphylococcus aureus expressing […] subtype VT after 24 hrs by broth microdilution method; format: functional; outline: as §1
# [6] = system: Staphylococcus lugdunensis; assay: Antibacterial activity against Staphylococcus lugdunensis isolate NTUH after 24 hrs by broth microdilution method; format: functional
# Staphylococcus aureus [7] = assay: Antibacterial activity against Staphylococcus aureus ATCC 12598 after 24 hrs by broth microdilution method; format: functional; conditions: ATCC 12598, 24 h
# Outline: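 CLSI broth microdilution. Incubation 37 °C for 24 h. MIC is the lowest concentration with no visible bacterial growth. DMSO stocks diluted in culture medium to a final DMSO of 0.1%.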
# [8] = system: Staphylococcus intermedius; assay: Antibacterial activity against Staphylococcus intermedius ATCC 29663 after 24 hrs by broth microdilution method; format: functional; conditions: ATCC 29663, 24 h
# Staphylococcus aureus [9] = assay: Antibacterial activity against methicillin-resistant Staphylococcus aureus ATCC 49476 after 24 hrs by broth microdilution method; conditions: ATCC 49476, 24 h
# Staphylococcus aureus [10] = assay: Bactericidal activity against Staphylococcus aureus ATCC 29213 assessed as decrease in bacterial count at 8 times compound MIC after 24 hrs by time-kill assay; format: functional; parameters: scale not given: the % may be the effect or the level left
# Outline: (§2)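 S. aureus ATCC 29213 at 5 × 10⁵ CFU/mL in CAMHB exposed to test agents at 2-, 4- and 8-fold MIC, in triplicate. DMSO-matched medium served as control. At successive times, aliquots serially diluted in PBS and plated on LB agar (37 °C, 16 h). Counts given as CFU/mL, mean ± SD (n = 3); 99.9% killing used as reference.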
# Mus musculus [11] = assay: Toxicity in C57BL/6 mouse infected with methicillin-resistant Staphylococcus aureus ATCC 33592 assessed as weight loss at 30 mg/kg, ip administered 1 hr post infection; format: organism-based; parameters: dose 30 mg/kg, route intraperitoneal; conditions: in vivo
# Outline: (§3)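 Female C57BL/6 mice, N = 5 per group, were infected ip with a 100% lethal dose of MRSA, 7 × 10⁷ CFU in 0.3 ml PBS. At 1 h they received one ip dose of 30 mg/kg in vehicle (40% PEG-400, 10% […], 10% DMSO in normal saline). Body weight and morbidity were recorded daily for 7 days. Mice were sacrificed on significant morbidity, including 20% weight loss.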
# Mus musculus [12] = assay: Toxicity in C57BL/6 mouse infected with methicillin-resistant Staphylococcus aureus ATCC 33592 assessed as decrease in body temperature at 30 mg/kg, ip administered 1 hr post infection; format: organism-based; parameters: dose 30 mg/kg, route intraperitoneal; conditions: in vivo; outline: as §3
# Mus musculus [13] = assay: Toxicity in C57BL/6 mouse infected with methicillin-resistant Staphylococcus aureus ATCC 33592 assessed as lethargy at 30 mg/kg, ip administered 1 hr post infection; format: organism-based; parameters: dose 30 mg/kg, route intraperitoneal; conditions: in vivo; outline: as §3
# Staphylococcus aureus [14] = assay: Antibacterial activity against methicillin-resistant Staphylococcus aureus ATCC 33592 infected in C57BL/6 mouse assessed as mouse survival time at 30 mg/kg, ip administered 1 hr post infection; format: functional; conditions: route intraperitoneal; outline: as §3
# Staphylococcus aureus [15] = assay: Bactericidal activity against Staphylococcus aureus ATCC 29213 assessed as decrease in bacterial count at 2 to 8 times compound MIC by time-kill assay; format: functional, organism-based; conditions: TDE = time-dependent effect; outline: as §2
# [16] = system: Staphylococcus epidermidis; assay: Antibacterial activity against Staphylococcus epidermidis ATCC 12228 after 24 hrs by broth microdilution method; format: functional; conditions: ATCC 12228, 24 h
# [17] = system: Staphylococcus haemolyticus; assay: Antibacterial activity against Staphylococcus haemolyticus ATCC 29970 after 24 hrs by broth microdilution method; format: functional; conditions: ATCC 29970, 24 h
# Staphylococcus hominis = assay: Antibacterial activity against Staphylococcus hominis ATCC 27844 after 24 hrs by broth microdilution method; format: functional; conditions: ATCC 27844, 24 h
# [18] = system: Staphylococcus saprophyticus; assay: Antibacterial activity against Staphylococcus saprophyticus ATCC 15305 after 24 hrs by broth microdilution method; format: functional; conditions: ATCC 15305, 24 h
# Staphylococcus aureus [19] = assay: Antibacterial activity against Staphylococcus aureus assessed as log decrease in bacterial CFU at 32 ug/ml after 24 hrs; format: functional
Structure (SMILES),MIC (Staphylococcus aureus [1]) [µg/mL],MIC [2] [µg/mL],IC50 (HT-29) [µg/mL],Ratio [3],MIC [6] [µg/mL],other results
NCCCC[C@H](N)C(=O)Nc1ccc(-n2nc(C(F)(F)F)cc2-c2ccc3c(ccc4ccccc43)c2)cc1,,,19.5,4.9,,
O=C(N[C@H](CO)[C@H](O)c1ccc([N+](=O)[O-])cc1)C(Cl)Cl [CHLORAMPHENICOL],8,8,,,2,MIC (Staphylococcus aureus [4]): 64 µg/mL; MIC (Staphylococcus aureus [5]): 32 µg/mL
NS(=O)(=O)Nc1ccc(-n2nc(C(F)(F)F)cc2-c2ccc(-c3ccccc3)cc2)cc1,1,,,16,2,MIC (Staphylococcus aureus [7]): 1 µg/mL; MIC (Staphylococcus aureus [4]): 1 µg/mL; MIC (Staphylococcus aureus [5]): 1 µg/mL; MIC [8]: 2 µg/mL; MIC (Staphylococcus aureus [9]): 1 µg/mL
NCC(=O)Nc1ccc(-n2nc(C(F)(F)F)cc2-c2ccc3c(c2)oc2ccccc23)cc1,4,4,6.5,1.6,,
NCCC(=O)Nc1ccc(-n2nc(C(F)(F)F)cc2-c2ccc(-c3ccc(C(F)(F)F)cc3)cc2)cc1,4,4,4.2,1.1,,
NS(=O)(=O)Nc1ccc(-n2nc(C(F)(F)F)cc2-c2ccc3c(ccc4ccccc43)c2)cc1,1,2,,12,2,MIC [8]: 1 µg/mL; Activity (Staphylococcus aureus [10]): 99.91%; Activity (Mus musculus [11]): > 20%; Activity (Mus musculus [12]): Toxic; Activity (Mus musculus [13]): Toxic; Survival (Staphylococcus aureus [14]): <=2 day; Activity (Staphylococcus aureus [15]): tde
NS(=O)(=O)Nc1ccc(-n2nc(C(F)(F)F)cc2-c2ccc3cc4ccccc4cc3c2)cc1,,,11,2.8,4,MIC [16]: 2 µg/mL; MIC (Staphylococcus aureus [4]): 2 µg/mL; MIC (Staphylococcus aureus [5]): 2 µg/mL; MIC [17]: 16 µg/mL; MIC (Staphylococcus hominis): 2 µg/mL; MIC [8]: 4 µg/mL; MIC [18]: 8 µg/mL; MIC (Staphylococcus aureus [9]): 2 µg/mL
Cc1ccc(-c2cc(C(F)(F)F)nn2-c2ccc(S(N)(=O)=O)cc2)cc1 [CELECOXIB],32,16,18,0.6,,FC (Staphylococcus aureus [19]): 6

# Continued, in another order:
MIC (Staphylococcus aureus [1]) [µg/mL],MIC [2] [µg/mL],IC50 (HT-29) [µg/mL],Structure (SMILES),Ratio [3],MIC [6] [µg/mL],other results
4,4,,NCC(=O)Nc1ccc(-n2nc(C(F)(F)F)cc2-c2ccc3c(c2)Nc2ccccc2S3)cc1,1.6,,
4,4,,NCCC(=O)Nc1ccc(-n2nc(C(F)(F)F)cc2-c2ccc3c(c2)oc2ccccc23)cc1,1.8,,
4,8,12.5,NS(=O)(=O)c1ccc(-n2nc(C(F)(F)F)cc2-c2ccc(-c3ccc(Cl)cc3)cc2)cc1,3.1,,
4,4,7.5,NCCC(=O)Nc1ccc(-n2nc(C(F)(F)F)cc2-c2ccc3c(c2)Nc2ccccc2S3)cc1,1.9,,

# Source: ChEMBL document CHEMBL2057145, “Development of novel antibacterial agents against methicillin-resistant Staphylococcus aureus” (Bioorg Med Chem, 2012)
